Compound activity (PubChem BioAssay)
Scp1 inh – inhibitors of human Scp-1 phosphatase | Q9GZU7 | Recombinant Scp1, phosphopeptide, malachite green phosphate absorbance | inhibition, % at 20 µM | actives 0.88% (n = 340,000);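 active = inhibition above about 50% at 20 µM, limit read from the data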;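 also: plate controls were DMSO wells with enzyme for no effect and wells lacking enzyme for full effect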
Target sequence (Q9GZU7 76-261 limits assumed): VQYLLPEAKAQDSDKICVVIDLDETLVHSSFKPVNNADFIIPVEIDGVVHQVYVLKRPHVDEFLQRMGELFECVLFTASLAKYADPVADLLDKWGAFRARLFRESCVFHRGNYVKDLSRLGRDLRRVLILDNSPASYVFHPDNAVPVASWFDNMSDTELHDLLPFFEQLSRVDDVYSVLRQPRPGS
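assay system = SCP-1 phosphatase catalytic domain, residues 76-261 | buffer or medium = 50 mM Tris acetate pH 5.5, 0.005% Tween-20, 10 mM MgCl2 | incubation = enzyme reaction 45 min at room temperature, colour 5 min, stabilisation 30 min | signal = Phosphate-binding colour reagent, absorbance read at 630 nm | measure = % inhibition at 20 µM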
STEP inh – inhibitors of human striatal-enriched phosphatase STEP; recombinant STEP, OMFP fluorogenic substrate, fluorescence; inhibition, % at 20 µM; actives 0.25% (n = 360,000); AID 588621;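 active = inhibition at 20 µM, scaled per plate between control wells, above about 37%, limit read from the data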;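 also: 0% = DMSO with enzyme and substrate and 100% = substrate only without enzyme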
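System: STEP (striatal-enriched tyrosine phosphatase) enzyme, cell-free; medium: Bis-Tris pH 6.0 buffer with DTT, detergent; dosing: 20 µM, 1% DMSO; times: reaction 20 min, ambient temperature; detection: fluorescence, 480/540 nm; read-out basis: normalized % inhibition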
LMPTP block – blocks human LMPTP phosphatase | P24666 | recombinant LMPTP-A, OMFP fluorogenic substrate, fluorescence intensity | inhibition, % at 20 µM | actives 0.22% (n = 360,000) | AID 651560;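 active = compounds that cut the enzyme signal by at least half of the control window in the single-dose screen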;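 also: plate controls were DMSO wells with enzyme plus substrate for no effect and substrate without enzyme for full effect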
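Test system: LMPTP-A phosphatase enzyme. Amount: LMPTP-A at 0.625 nM final in the reaction. Reagent: OMFP substrate, 400 µM final. Times: 50 min at room temperature. Signal: endpoint fluorescence intensity from OMFP dephosphorylation. Read-out basis: % inhibition. Benchmarks: no-enzyme and uninhibited controls.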
PP5 inh – blocks human protein phosphatase 5 activity; AID 1987; inhibition, % at 6.7 µM; purified PP5c, OMFP substrate fluorescence; actives 0.18% (n = 320,000);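 active = inhibition above the campaign's mean inhibition across all tested compounds plus 3 SD, cut at about 9.5% in these data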;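 also: 0% = DMSO only and 100% = 100 µM cantharidin control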
PP1 inh – PP1-alpha (human) inhibition in PP5 counter-screen; inhibition, % at 6.7 µM; actives 0.9% (n = 320,000); purified PP1alpha, OMFP fluorescence; P62136;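 active = inhibition above the mean inhibition of all tested compounds plus 3 SD, computed separately for each screening campaign, cut at about 15% in these data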
Target sequence (P62136 whole entry, looked up): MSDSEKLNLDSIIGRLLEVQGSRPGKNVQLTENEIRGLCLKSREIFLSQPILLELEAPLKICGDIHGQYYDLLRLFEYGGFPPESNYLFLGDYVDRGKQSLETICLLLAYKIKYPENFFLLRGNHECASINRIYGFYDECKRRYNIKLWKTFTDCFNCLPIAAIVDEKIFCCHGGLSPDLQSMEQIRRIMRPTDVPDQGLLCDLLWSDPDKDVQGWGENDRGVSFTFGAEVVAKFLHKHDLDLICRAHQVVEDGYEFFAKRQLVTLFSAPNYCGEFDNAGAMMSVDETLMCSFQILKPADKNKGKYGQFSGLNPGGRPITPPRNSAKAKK
Scp1 confirm – confirmation of human Scp-1 phosphatase inhibitors. actives 61% (n = 2,500). AID 540281. inhibition, % at 20 µM. shares compounds with Scp1 inh. recombinant SCP-1 catalytic domain, phosphate release, malachite green absorbance;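 also: plate controls were DMSO with enzyme for no effect and buffer wells lacking enzyme for full effect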
MG interference – interferes with malachite green readout, flagging false Scp-1 hits; shares compounds with Scp1 inh; AID 540313; Colorimetric interference counterscreen, malachite green absorbance 630 nm; 2,500 tested, under 10 active; apparent inhibition (interference), % at 20 µM;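 also: compounds added after enzyme reaction finished so only phosphate colour detection is probed; plate controls were DMSO wells with completed Scp-1 reaction for no effect and substrate wells lacking enzyme for full effect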
Scp-1 Tm shift – binds human Scp-1, shifting its melting temperature | shares compounds with Scp1 inh | Recombinant SCP1, Sypro Orange thermal shift Tm | thermal shift relative to vanadate control, % at 40 µM | actives 25% (n = 1,500) | AID 540329;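 active = substances whose mean melting-temperature shift, as a percentage of the reference inhibitor's shift, reaches about 5.3%, limit read from the data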;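 also: 0% = Tm of DMSO wells and 100% = Tm with sodium orthovanadate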
STEP conf – STEP (human) phosphatase inhibition, single concentration confirmation | shares compounds with STEP inh | recombinant STEP, OMFP fluorogenic substrate, fluorescence | inhibition, % at 20 µM | actives 32% (n = 520) | AID 623866; call rule not given here;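 also: 0% = enzyme with substrate plus DMSO and 100% = substrate without enzyme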
Starred values were filed as active, the others as inactive; nt = not tested or not shown. The list is not random: actives were taken first. Their share in the collection is about 1.9%.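 The calls were made as follows, unless noted: active = inhibition of at least 30% at 20 µM; inactive = the rest.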

SMILES | Scp1 inh | STEP inh | LMPTP block | PP5 inh | PP1 inh | Scp1 confirm | MG interference | Scp-1 Tm shift | STEP conf
C=CC(=O)Nc1cccc(Oc2ccnc(Nc3ccc(N4CCN(C)CC4)cc3)n2)c1 | 6.7 | 4.6 | 0.3 | nt | nt | nt | nt | nt | nt
O=C(CCN1C(=O)C2CCCCC2C1=O)Nc1nc2ccc(F)cc2s1 (stereo not drawn) | -1.7 | -1.5 | -0.5 | 2.4 | -4.2 | -9.7 | -13.6 | nt | nt
O=C(NN=Cc1ccc(O)c(O)c1)c1ccccc1 | nt | 1.6 | 3.6 | nt | nt | nt | nt | nt | nt
O=C(CCN1C(=O)/C(=C/c2ccc(Cl)cc2)SC1=S)Nc1ccc(C(=O)O)cc1 | 91.6* | 48.6* | 75.3* | -3.2 | -2.7 | 69.4* | -14.2 | -2.0 | 14.5
CCC1(c2ccccc2)NC(=O)N(CC(=O)NNC(=O)COc2ccc(Cl)cc2C)C1=O (stereo not drawn) | -11.2 | 1.9 | -0.2 | 1.5 | 0.3 | -9.0 | -8.2 | nt | nt
Cc1nnc(SCCC(=O)Nc2ccc(F)cc2)s1 | -2.2 | 0.9 | 0.3 | 1.2 | -4.2 | nt | nt | nt | nt
CCN(c1ccccc1)S(=O)(=O)c1cc(C(=O)OCC(=O)c2c(N)n(C)c(=O)n(C)c2=O)ccc1C | 61.9* | 45.7* | 26.3 | nt | nt | 62.6* | -18.6 | -3.8 | 70.4*
O=C(COc1ccc([N+](=O)[O-])cc1)Nc1nnc(-c2cccnc2)s1 | 75.5* | 65.5* | 47.2 | 0.9 | 10.4 | 76.4* | -4.6 | 6.9* | 75.4*
COc1ccccc1-c1c(C)nn2c(N3CCN(c4ccccc4OC)CC3)cc(C)nc12 | 4.1 | 1.0 | 1.5 | 0.1 | -1.9 | nt | nt | nt | nt
CC(=O)c1ccc(OCc2cc(C(=O)N3CCCCC3c3cccnc3)no2)cc1 (stereo not drawn) | -6.7 | -1.1 | 1.1 | 2.1 | -3.6 | nt | nt | nt | nt
Cc1cccc(NC(=O)CSc2nc(C)nc3c2c(=O)n(C)c(=O)n3C)c1 | -5.8 | -2.9 | -0.6 | nt | nt | nt | nt | nt | nt
O=C1NC(=S)N(C(=O)c2ccc(F)cc2)/C1=C/c1cccnc1 | 95.5* | 43.1* | 18.1 | 0.5 | -0.4 | 55.9* | -16.7 | 3.4 | 13.7
O=C(O)C(S)C(S)C(=O)O (stereo not drawn) | 95.8* | 50.0* | 39.8 | -2.2 | 6.3 | 64.8* | -15.1 | -2.1 | 100.8*
N=c1c2ccccc2nnn1-c1ccc(C(F)(F)F)cc1 | 73.4* | 94.0* | 68.2* | -0.9 | 11.8 | 62.3* | -10.6 | -5.5 | 16.6
CSc1nc(N)nc2c1ncn2C1OC(CO)C(O)C1O (stereo not drawn) | -5.0 | -3.3 | -1.0 | nt | nt | -11.1 | -15.3 | nt | nt
O=c1c2cc(Cl)ccc2nc(-c2ccccc2)n1O | -8.4 | -1.1 | 0.4 | -2.1 | -5.0 | nt | nt | nt | nt
CCOc1ccc(C(=O)N/N=C/c2cc([N+](=O)[O-])cs2)cc1 | 107.3* | 90.6* | 71.1* | -2.2 | 0.0 | 82.2* | -18.4 | 1.4 | 14.0
Cc1c(Cc2ccccc2)c(=O)oc2c(C)c(OCC(=O)NCC3CCC(C(=O)O)CC3)ccc12 (stereo not drawn) | 85.3* | 64.8* | 46.1 | 1.9 | 1.1 | 55.7* | -17.5 | -33.5 | 29.0
CCc1cccc(NS(=O)(=O)c2ccc3c(c2)NC(=O)CC(=O)N3)c1 | -8.1 | -5.9 | 0.1 | -1.6 | 6.7 | -10.8 | -14.5 | nt | nt
CC1=C(C(=O)OC(C)C)C(c2ccc(Cl)cc2)n2c(s/c(=C\c3ccc(OCC(=O)O)cc3)c2=O)=N1 (stereo not drawn) | 56.5* | 10.7 | 11.8 | nt | nt | 49.5* | -22.2 | 4.3 | 51.6*
COc1ccc(Cn2c(-c3ccco3)nc3c(c(=O)c4ccccc4n3C)c2=O)cc1 | 90.8* | 79.8* | 69.1* | 2.9 | 5.7 | 17.4 | 7.8 | nt | 3.8
COc1cc(/C=C2/SC(=S)N(CCC(=O)Nc3ccc(C(=O)O)cc3)C2=O)cc(OC)c1OC | 67.7* | 41.6* | 14.1 | 4.6 | 0.2 | 63.2* | -9.8 | 24.7* | -1.2
